Results published in ChEMBL document CHEMBL1138440, “Phosphorous acid analogs of novel P2-P4 macrocycles as inhibitors of HCV-NS3 protease” (Bioorg Med Chem Lett, 2009).

What was measured:
[1] = test system: Hepatitis C virus; assay: Antiviral activity against HCV infected in human HuH7 cells by subgenomic replication assay in presence of 50% normal human serum; format: functional, organism-based, Hepacivirus hominis, Huh-7
Outline: (§1)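 HCV replicon replication assay in Huh-7 cells; EC50 is the concentration giving 50% inhibition of replication. Run with 10% fetal calf serum (low serum) or 50% normal human serum (to gauge protein binding). Mean of at least three independent experiments.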

[2] = test system: Hepatitis C virus; assay: Inhibition of HCV genotype 1b NS3/4A protease; parameters: species or system Hepatitis C virus subtype 1b
Outline: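 Full-length HCV NS3/4A protease; inhibition reported as Ki. Mean of at least three independent experiments.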

[3] = test system: Hepatitis C virus; assay: Antiviral activity against HCV infected in human HuH7 cells by subgenomic replication assay in presence of 10% fetal calf serum; format: functional, organism-based, Hepacivirus hominis; conditions: Huh-7; outline: as §1

C=CC1CC1(NC(=O)[C@@H]1C[C@@H]2CN1C(=O)[C@H](C(C)(C)C)NC(=O)OCC(C)(C)CCCCc1cccc3c1CN(C3)C(=O)O2)P(=O)(OCC)OCC (stereo in doubt)
EC50 ([1]; huh-7): 20000 nM
Ki [2]: 2900 nM

C=CC1CC1(NC(=O)[C@@H]1C[C@@H]2CN1C(=O)[C@H](C(C)(C)C)NC(=O)OCC(C)(C)CCCCc1cccc3c1CN(C3)C(=O)O2)P(=O)(O)OCC (mixture of isomers)
EC50 ([1]; Hepatitis C virus, Huh-7): 2400 nM
Ki [2]: 70 nM
EC50 [3]: 660 nM

C=CC1CC1(NC(=O)[C@@H]1C[C@@H]2CN1C(=O)[C@H](C(C)(C)C)NC(=O)OCC(C)(C)CCCCc1cccc3c1CN(C3)C(=O)O2)P(=O)(OCC)OCC (single isomer, unassigned)
EC50 ([1]; Hepatitis C virus, Huh-7): 15000 nM
EC50 [3]: 20000 nM

C=CC1CC1(NC(=O)[C@@H]1C[C@@H]2CN1C(=O)[C@H](C(C)(C)C)NC(=O)OCC(C)(C)CCCCc1cccc3c1CN(C3)C(=O)O2)P(C)(=O)O (mixture of isomers)
EC50 ([1]; Hepatitis C virus, Huh-7): 250 nM
Ki [2]: 2 nM
EC50 [3]: 500 nM

C=C[C@H]1C[C@]1(NC(=O)[C@@H]1C[C@@H]2CN1C(=O)[C@H](C(C)(C)C)NC(=O)OCC(C)(C)CCCCc1cccc3c1CN(C3)C(=O)O2)C(=O)O
Ki [2]: 2800 nM

C=CC1CC1(NC(=O)[C@@H]1C[C@@H]2CN1C(=O)[C@H](C(C)(C)C)NC(=O)OCC(C)(C)CCCCc1cccc3c1CN(C3)C(=O)O2)P(=O)(O)O (mixture of isomers)
Ki [2]: 16 nM
